Activity calls are given as the source filed them. The calls are words filed in the database; no cut-off is given here.
Experiments:
[1] = target: Cyclin-dependent kinase 1 (Homo sapiens) (UniProt P06493); experiment: Inhibition of Cdk1 at 10 uM
[2] = target: Vascular endothelial growth factor receptor 1 (Homo sapiens, UniProt P17948); experiment: Inhibition of VEGFR1 by HTRF assay
[3] = Inhibition of PKA at 10 uM
[4] = target: T1, Vascular endothelial growth factor receptor 2 (Homo sapiens, UniProt P35968); experiment: Inhibition of VEGFR2 by HTRF assay in presence of 2 uM ATP
Method in brief: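 HTRF kinase assay with KDR enzyme (3–4 ng) and biotinylated pGAT substrate. ATP added to start, 45 min at RT. Stopped with EDTA/KF buffer plus Eu-cryptate anti-phosphotyrosine antibody, 2 h RT, then HTRF read. IC50 from 10-point log concentration curves, mean of at least two duplicate runs.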

[5] = target: Aurora kinase B (Homo sapiens) (UniProt Q96GD4); experiment: Inhibition of Aurora B at 10 uM
[6] = target: Fibroblast growth factor receptor 1 (Homo sapiens) (UniProt P11362); experiment: Inhibition of FGFR1 at 10 uM
[7] = target: Epidermal growth factor receptor (Homo sapiens) (UniProt P00533); experiment: Inhibition of EGFR at 10 uM
[8] = target: Receptor tyrosine-protein kinase erbB-2 (Homo sapiens) (UniProt P04626); experiment: Inhibition of ErbB2 at 10 uM
[9] = target: Receptor-type tyrosine-protein kinase FLT3 (Homo sapiens) (UniProt P36888); experiment: Inhibition of Flt3 at 10 uM
[10] = target: T2, Aurora kinase A (Homo sapiens) (UniProt O14965); experiment: Inhibition of Aurora A at 10 uM
T2 sequence (whole entry): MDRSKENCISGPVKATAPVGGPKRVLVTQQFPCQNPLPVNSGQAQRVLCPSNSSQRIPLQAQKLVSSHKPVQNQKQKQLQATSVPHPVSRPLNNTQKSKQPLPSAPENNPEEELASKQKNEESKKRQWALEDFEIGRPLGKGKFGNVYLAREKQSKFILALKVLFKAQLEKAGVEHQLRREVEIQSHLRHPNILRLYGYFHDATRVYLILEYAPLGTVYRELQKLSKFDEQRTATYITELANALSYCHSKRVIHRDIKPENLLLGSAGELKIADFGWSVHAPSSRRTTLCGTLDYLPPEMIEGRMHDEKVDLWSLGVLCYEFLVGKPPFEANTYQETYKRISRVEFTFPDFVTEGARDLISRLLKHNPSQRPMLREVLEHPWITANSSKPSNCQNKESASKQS

[11] = target: T1, Vascular endothelial growth factor receptor 2; experiment: Inhibition of VEGF-induced phosphorylation of VEGFR2 by cell-based ELISA
[12] = target: Hepatocyte growth factor receptor (Homo sapiens) (UniProt P08581); experiment: Inhibition of c-Met at 10 uM
[13] = target: Insulin receptor (Homo sapiens) (UniProt P06213); experiment: Inhibition of IR at 10 uM
[14] = Inhibition of Bcr-Abl T315 mutant at 10 uM
[15] = target: Serine/threonine-protein kinase PLK1 (Homo sapiens) (UniProt P53350); experiment: Inhibition of Plk1 at 10 uM
[16] = target: Proto-oncogene tyrosine-protein kinase Src (Homo sapiens) (UniProt P12931); experiment: Inhibition of Src at 10 uM
[17] = target: Cyclin-dependent kinase 2 (Homo sapiens) (UniProt P24941); experiment: Inhibition of Cdk2 at 10 uM
[18] = target: Macrophage-stimulating protein receptor (Homo sapiens) (UniProt Q04912); experiment: Inhibition of Ron at 10 uM
[19] = target: Bcr/Abl fusion protein (Homo sapiens) (UniProt P00519+P11274); experiment: Inhibition of Bcr-Abl at 10 uM; format: protein assay
[20] = target: Glycogen synthase kinase-3 beta (Homo sapiens) (UniProt P49841); experiment: Inhibition of GSK3-beta at 10 uM
[21] = target: Insulin-like growth factor 1 receptor (Homo sapiens) (UniProt P08069); experiment: Inhibition of IGF1R at 10 uM

Epidermal growth factor receptor (Homo sapiens), sequence (P00533 whole entry): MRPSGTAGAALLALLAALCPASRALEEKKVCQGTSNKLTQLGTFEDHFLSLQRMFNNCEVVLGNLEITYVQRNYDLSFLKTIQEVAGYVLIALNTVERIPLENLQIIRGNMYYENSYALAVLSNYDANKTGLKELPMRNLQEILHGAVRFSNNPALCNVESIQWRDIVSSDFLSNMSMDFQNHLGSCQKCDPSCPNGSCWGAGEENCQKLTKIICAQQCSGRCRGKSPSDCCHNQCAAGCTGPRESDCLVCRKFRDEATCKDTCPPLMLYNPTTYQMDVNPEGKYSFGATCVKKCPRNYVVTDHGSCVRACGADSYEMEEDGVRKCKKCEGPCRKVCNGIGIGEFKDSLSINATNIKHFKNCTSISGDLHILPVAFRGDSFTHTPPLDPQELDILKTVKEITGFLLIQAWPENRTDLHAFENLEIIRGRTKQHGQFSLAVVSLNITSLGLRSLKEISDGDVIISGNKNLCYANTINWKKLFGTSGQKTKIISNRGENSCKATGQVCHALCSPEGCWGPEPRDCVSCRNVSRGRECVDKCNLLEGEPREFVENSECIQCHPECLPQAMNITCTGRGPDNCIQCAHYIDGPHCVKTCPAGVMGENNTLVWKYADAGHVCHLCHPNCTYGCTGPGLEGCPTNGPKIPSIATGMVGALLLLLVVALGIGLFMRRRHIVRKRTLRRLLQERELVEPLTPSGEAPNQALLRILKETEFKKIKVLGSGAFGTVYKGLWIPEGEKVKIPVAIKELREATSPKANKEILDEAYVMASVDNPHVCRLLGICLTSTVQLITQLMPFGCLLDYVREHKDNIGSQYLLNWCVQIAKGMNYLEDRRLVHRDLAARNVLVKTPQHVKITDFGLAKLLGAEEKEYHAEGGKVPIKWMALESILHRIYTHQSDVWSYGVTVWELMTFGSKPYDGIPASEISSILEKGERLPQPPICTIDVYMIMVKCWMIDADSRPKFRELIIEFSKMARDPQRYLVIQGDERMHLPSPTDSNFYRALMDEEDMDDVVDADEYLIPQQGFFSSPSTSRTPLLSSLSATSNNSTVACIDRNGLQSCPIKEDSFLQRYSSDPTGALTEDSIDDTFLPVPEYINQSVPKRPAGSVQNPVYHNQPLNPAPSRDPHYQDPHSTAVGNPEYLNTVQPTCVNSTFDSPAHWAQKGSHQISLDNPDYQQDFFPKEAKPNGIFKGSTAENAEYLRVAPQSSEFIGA
Cyclin-dependent kinase 1 (Homo sapiens), sequence (P06493 whole entry, looked up): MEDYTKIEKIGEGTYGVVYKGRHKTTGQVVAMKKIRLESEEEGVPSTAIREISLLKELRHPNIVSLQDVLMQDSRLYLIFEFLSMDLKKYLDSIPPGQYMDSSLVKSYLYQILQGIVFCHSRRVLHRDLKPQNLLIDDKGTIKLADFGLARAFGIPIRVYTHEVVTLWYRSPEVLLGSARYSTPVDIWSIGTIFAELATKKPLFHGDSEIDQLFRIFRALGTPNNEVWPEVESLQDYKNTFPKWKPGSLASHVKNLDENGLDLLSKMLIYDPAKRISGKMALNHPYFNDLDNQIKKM
Receptor-type tyrosine-protein kinase FLT3 (Homo sapiens), sequence (P36888 whole entry): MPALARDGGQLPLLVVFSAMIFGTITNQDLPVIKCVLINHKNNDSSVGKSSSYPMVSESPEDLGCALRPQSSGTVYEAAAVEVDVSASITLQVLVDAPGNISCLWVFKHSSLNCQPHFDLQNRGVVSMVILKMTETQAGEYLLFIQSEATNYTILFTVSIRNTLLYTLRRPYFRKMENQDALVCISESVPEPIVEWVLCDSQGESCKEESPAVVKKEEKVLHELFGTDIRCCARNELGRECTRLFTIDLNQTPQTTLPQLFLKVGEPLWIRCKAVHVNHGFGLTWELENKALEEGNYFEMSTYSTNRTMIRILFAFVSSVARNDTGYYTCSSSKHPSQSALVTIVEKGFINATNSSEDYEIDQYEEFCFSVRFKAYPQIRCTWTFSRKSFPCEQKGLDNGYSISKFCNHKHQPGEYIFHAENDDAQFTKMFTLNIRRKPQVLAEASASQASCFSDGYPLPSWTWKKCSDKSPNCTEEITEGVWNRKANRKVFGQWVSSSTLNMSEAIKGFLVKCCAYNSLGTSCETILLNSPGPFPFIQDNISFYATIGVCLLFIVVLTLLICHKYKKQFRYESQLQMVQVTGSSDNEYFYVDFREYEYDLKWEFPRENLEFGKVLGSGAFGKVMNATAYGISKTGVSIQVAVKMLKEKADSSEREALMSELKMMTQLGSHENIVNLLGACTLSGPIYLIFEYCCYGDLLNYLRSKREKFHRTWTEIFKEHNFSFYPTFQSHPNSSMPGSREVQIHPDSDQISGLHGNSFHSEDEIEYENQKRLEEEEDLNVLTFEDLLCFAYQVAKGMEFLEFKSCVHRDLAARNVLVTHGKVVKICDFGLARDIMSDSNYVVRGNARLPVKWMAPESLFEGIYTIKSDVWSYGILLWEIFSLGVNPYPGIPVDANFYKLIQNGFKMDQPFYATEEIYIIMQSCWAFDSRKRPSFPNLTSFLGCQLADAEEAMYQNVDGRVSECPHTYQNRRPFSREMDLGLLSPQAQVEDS
Vascular endothelial growth factor receptor 1, sequence (P17948 whole entry): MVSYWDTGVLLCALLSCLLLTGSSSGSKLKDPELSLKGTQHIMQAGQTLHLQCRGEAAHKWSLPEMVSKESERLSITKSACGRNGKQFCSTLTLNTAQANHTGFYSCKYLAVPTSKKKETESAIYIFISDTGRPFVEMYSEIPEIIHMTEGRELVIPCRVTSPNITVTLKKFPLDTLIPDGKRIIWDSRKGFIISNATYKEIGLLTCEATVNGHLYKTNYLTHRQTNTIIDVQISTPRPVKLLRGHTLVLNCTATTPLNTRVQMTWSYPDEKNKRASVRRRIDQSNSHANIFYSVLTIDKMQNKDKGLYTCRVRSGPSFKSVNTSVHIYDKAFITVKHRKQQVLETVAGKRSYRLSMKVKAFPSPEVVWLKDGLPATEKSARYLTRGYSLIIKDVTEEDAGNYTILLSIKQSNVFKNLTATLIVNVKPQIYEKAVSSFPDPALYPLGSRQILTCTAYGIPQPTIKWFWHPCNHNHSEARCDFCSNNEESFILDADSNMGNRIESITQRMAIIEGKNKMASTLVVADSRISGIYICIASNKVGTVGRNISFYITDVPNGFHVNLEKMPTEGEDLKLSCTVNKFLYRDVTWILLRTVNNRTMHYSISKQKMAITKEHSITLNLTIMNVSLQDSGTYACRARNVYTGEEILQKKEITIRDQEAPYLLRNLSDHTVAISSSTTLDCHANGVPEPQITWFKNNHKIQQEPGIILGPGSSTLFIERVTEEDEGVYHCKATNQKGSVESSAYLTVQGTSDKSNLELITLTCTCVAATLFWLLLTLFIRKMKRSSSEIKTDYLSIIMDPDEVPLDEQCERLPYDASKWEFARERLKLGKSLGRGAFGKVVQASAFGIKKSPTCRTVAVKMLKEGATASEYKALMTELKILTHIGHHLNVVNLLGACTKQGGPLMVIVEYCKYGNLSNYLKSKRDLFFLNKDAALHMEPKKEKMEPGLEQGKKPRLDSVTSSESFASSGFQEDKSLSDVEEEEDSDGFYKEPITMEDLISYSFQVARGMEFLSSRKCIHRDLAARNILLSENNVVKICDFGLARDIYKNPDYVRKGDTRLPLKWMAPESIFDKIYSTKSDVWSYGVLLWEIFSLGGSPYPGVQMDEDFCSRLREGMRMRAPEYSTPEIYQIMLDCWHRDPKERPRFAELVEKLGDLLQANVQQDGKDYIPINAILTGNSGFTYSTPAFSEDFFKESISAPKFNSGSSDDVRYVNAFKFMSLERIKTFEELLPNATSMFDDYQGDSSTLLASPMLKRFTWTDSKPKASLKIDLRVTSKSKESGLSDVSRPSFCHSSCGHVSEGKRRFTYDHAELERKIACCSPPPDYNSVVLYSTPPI
Aurora kinase B (Homo sapiens), sequence (Q96GD4 whole entry): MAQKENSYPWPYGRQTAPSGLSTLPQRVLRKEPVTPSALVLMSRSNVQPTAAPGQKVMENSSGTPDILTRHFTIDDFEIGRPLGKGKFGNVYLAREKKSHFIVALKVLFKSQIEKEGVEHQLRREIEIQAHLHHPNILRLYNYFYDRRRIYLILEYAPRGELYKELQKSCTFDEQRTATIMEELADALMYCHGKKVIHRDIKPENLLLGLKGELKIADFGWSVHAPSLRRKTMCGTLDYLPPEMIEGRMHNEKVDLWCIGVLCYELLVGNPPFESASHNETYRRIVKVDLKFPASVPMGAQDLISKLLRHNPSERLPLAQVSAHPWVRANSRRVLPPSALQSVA
Serine/threonine-protein kinase PLK1 (Homo sapiens), sequence (P53350 whole entry): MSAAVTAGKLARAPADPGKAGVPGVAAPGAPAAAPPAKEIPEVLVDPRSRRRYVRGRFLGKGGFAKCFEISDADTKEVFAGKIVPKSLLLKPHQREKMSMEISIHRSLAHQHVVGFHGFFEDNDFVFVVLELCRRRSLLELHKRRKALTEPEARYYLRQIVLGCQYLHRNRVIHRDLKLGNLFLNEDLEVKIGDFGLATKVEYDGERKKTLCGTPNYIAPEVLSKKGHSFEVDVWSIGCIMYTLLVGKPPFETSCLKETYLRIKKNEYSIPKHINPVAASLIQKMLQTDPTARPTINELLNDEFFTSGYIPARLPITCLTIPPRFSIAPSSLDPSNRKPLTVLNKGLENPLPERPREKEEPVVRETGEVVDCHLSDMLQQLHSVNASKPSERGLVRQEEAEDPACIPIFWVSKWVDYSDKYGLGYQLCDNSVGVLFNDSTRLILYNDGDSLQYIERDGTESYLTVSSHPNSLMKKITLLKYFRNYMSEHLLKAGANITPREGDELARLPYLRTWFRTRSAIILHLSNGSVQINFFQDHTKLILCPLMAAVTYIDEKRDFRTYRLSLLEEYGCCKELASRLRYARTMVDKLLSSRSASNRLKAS

SMILES | inhibition [1] [%] | IC50 [2] [nM] | inhibition [3] [%] | IC50 [4] [nM] | inhibition [5] [%] | inhibition [6] [%] | inhibition [7] [%] | inhibition [8] [%] | inhibition [9] [%] | inhibition [10] [%] | inhibition [12] [%] | inhibition [13] [%] | inhibition [14] [%] | inhibition [15] [%] | inhibition [16] [%] | inhibition [17] [%] | inhibition [18] [%] | inhibition [19] [%] | inhibition [20] [%] | inhibition [21] [%] | also measured
FC(F)(F)c1cccc(-n2cc(-c3ccccc3NCc3ccccn3)nn2)c1 | < 30 | > 10000 | < 30 | > 10000 | < 30 | < 30 | < 30 | < 30 | < 30 | < 30 | < 30 | < 30 | < 30 | < 30 | < 30 | < 30 | < 30 | < 30 | < 30 | < 30 | IC50 [11]: > 10000 nM
Fc1ccc(CNc2ccccc2-c2cn(-c3cccc(Cl)c3)nn2)cc1F | < 30 |  | < 30 |  | < 30 | < 30 | < 30 | < 30 | < 30 | < 30 | < 30 | < 30 | < 30 | < 30 | < 30 | < 30 | < 30 | < 30 | < 30 | < 30 | 
Clc1cccc(-n2cc(-c3ccccc3NCc3cccnc3)nn2)c1 | < 30 | > 10000 | < 30 | 4230 | < 30 | < 30 | < 30 | < 30 | < 30 | < 30 | < 30 | < 30 | < 30 | < 30 | < 30 | < 30 | < 30 | < 30 | < 30 | < 30 | IC50 [11]: > 10000 nM
O=C(Nc1ccc(C(F)(F)F)cc1)c1[nH]nnc1NCc1ccncc1 |  | > 10000 |  | > 10000 |  |  |  |  |  |  |  |  |  |  |  |  |  |  |  |  | 
FC(F)(F)c1cccc(-n2cc(-c3ccccc3NCc3ccc4c(c3)OCO4)nn2)c1 | < 30 | > 10000 | < 30 | > 10000 | < 30 | < 30 | < 30 | < 30 | < 30 | < 30 | < 30 | < 30 | < 30 | < 30 | < 30 | < 30 | < 30 | < 30 | < 30 | < 30 | IC50 [11]: > 10000 nM
O=C(Nc1cccc(C(F)(F)F)c1)c1nn[nH]c1NCc1ccncc1 |  |  |  | 5000 |  |  |  |  |  |  |  |  |  |  |  |  |  |  |  |  | Activity [11]: inactive
O=C(Nc1cccc(Cl)c1)c1nn[nH]c1NCc1ccncc1 |  |  |  | 5000 |  |  |  |  |  |  |  |  |  |  |  |  |  |  |  |  | Activity [11]: inactive
O=C(Nc1ccc(Cl)cc1)c1nn[nH]c1NCc1ccncc1 |  | > 10000 |  | > 10000 |  |  |  |  |  |  |  |  |  |  |  |  |  |  |  |  | 

The next lines start with results.

inhibition [1] [%] | IC50 [2] [nM] | inhibition [3] [%] | IC50 [4] [nM] | inhibition [5] [%] | inhibition [6] [%] | inhibition [7] [%] | inhibition [8] [%] | inhibition [9] [%] | inhibition [10] [%] | inhibition [12] [%] | inhibition [13] [%] | inhibition [14] [%] | inhibition [15] [%] | inhibition [16] [%] | inhibition [17] [%] | inhibition [18] [%] | inhibition [19] [%] | inhibition [20] [%] | inhibition [21] [%] | SMILES | also measured
< 30 | 250 | < 30 | 270 | < 30 | < 30 | < 30 | < 30 | < 30 | < 30 | < 30 | < 30 | < 30 | < 30 | < 30 | < 30 | < 30 | < 30 | < 30 | < 30 | CC(C)(C)c1cccc(-n2cc(-c3ccccc3NCc3ccncc3)nn2)c1 | IC50 [11]: 330 nM
< 30 | 110 | < 30 | 140 | < 30 | < 30 | < 30 | < 30 | < 30 | < 30 | < 30 | < 30 | < 30 | < 30 | < 30 | < 30 | < 30 | < 30 | < 30 | < 30 | Cc1ccc(-n2cc(-c3ccccc3NCc3ccncc3)nn2)cc1C(F)(F)F | IC50 [11]: 180 nM
< 30 | 1130 | < 30 | 930 | < 30 | < 30 | < 30 | < 30 | < 30 | < 30 | < 30 | < 30 | < 30 | < 30 | < 30 | < 30 | < 30 | < 30 | < 30 | < 30 | FC(F)(F)c1ccc(-n2cc(-c3ccccc3NCc3ccncc3)nn2)cc1Cl | IC50 [11]: 2920 nM
< 30 | 170 | < 30 | 190 | < 30 | < 30 | < 30 | < 30 | < 30 | < 30 | < 30 | < 30 | < 30 | < 30 | < 30 | < 30 | < 30 | < 30 | < 30 | < 30 | Clc1cccc(-n2cc(-c3ccccc3NCc3ccnc4ccccc34)nn2)c1 | IC50 [11]: 270 nM
< 30 | 660 | < 30 | 590 | < 30 | < 30 | < 30 | < 30 | < 30 | < 30 | < 30 | < 30 | < 30 | < 30 | < 30 | < 30 | < 30 | < 30 | < 30 | < 30 | FC(F)(F)c1ccc(-n2cc(-c3ccccc3NCc3ccncc3)nn2)cc1 | IC50 [11]: 1920 nM
< 30 | 650 | < 30 | 680 | < 30 | < 30 | < 30 | < 30 | < 30 | < 30 | < 30 | < 30 | < 30 | < 30 | < 30 | < 30 | < 30 | < 30 | < 30 | < 30 | c1ccc(-c2cn(-c3ccc4[nH]ncc4c3)nn2)c(NCc2ccncc2)c1 | IC50 [11]: 2330 nM
< 30 | 650 | < 30 | 630 | < 30 | < 30 | < 30 | < 30 | < 30 | < 30 | < 30 | < 30 | < 30 | < 30 | < 30 | < 30 | < 30 | < 30 | < 30 | < 30 | Clc1ccc(-n2cc(-c3ccccc3NCc3ccncc3)nn2)cc1Cl | IC50 [11]: 1470 nM
< 30 | 510 | < 30 | 440 | < 30 | < 30 | < 30 | < 30 | < 30 | < 30 | < 30 | < 30 | < 30 | < 30 | < 30 | < 30 | < 30 | < 30 | < 30 | < 30 | FC(F)(F)c1cc(-n2cc(-c3ccccc3NCc3ccncc3)nn2)ccc1Cl | IC50 [11]: 780 nM
